From ChEMBL document CHEMBL2346664, “Synthesis, characterization and in vitro anticancer evaluation of novel 1,2,4-triazolin-3-one derivatives” (2013)

Columns and labels:
Format in all cases: functional
[1] = system: DU-145; assay: Growth inhibition of human DU145 cells assessed as cell growth at 10 uM after 48 hrs by sulforhodamine B assay; conditions: DU-145, 48 h, read-out: Activity
How it was run: (§1)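 NCI-60 primary single-dose screen at 10^-5 M, 48 h continuous exposure. Adherent cells were fixed with cold TCA (10% final) and suspension cells with 16% final TCA, then stained with 0.4% SRB in 1% acetic acid. Bound dye was solubilized in 10 mM Tris base and read at 515 nm. Output is growth percent relative to untreated controls, and GI% is 100 minus growth percent.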

[2] = system: SK-MEL-28; assay: Growth inhibition of human SK-MEL-28 cells assessed as cell growth at 10 uM after 48 hrs by sulforhodamine B assay; conditions: SK-MEL-28, 48 h, read-out: Activity
How it was run: (§2)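 NCI-60 single-dose screen at 10^-5 M. Cells plated at 5,000–40,000/well by doubling time and grown 24 h at 37 °C, 5% CO2, then drug added from DMSO stock for 48 h continuous exposure. Adherent cells fixed with cold TCA (final 10%), suspension cells with 16% TCA. SRB stain read at 515 nm. Reported as growth percent relative to untreated controls and time-zero plates.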

[3] = system: A498; assay: Growth inhibition of human A498 cells assessed as cell growth at 10 uM after 48 hrs by sulforhodamine B assay; conditions: A498, 48 h, read-out: Activity
How it was run: (§3)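 NCI-60 primary screen at a single dose of 10^-5 M. Output is mean growth percent of treated cells relative to untreated controls, where values between 0 and 100 indicate growth inhibition and values below 0 indicate cytotoxicity. Cells were plated 24 h before drug, incubated 48 h at 37 °C, 5% CO2, and stained with SRB after TCA fixation. Suspension cells were fixed with 80% TCA (16% final).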

[4] = Growth inhibition of human EKVX cells assessed as cell growth at 10 uM after 48 hrs by sulforhodamine B assay; conditions: read-out: Activity; how it was run: as §1
[5] = system: OVCAR-4; assay: Growth inhibition of human OVCAR4 cells assessed as cell growth at 10 uM after 48 hrs by sulforhodamine B assay; conditions: OVCAR-4, 48 h, read-out: Activity; how it was run: as §2
[6] = system: MOLT-4; assay: Growth inhibition of human MOLT4 cells assessed as cell growth at 10 uM after 48 hrs by sulforhodamine B assay; conditions: MOLT-4, 48 h, read-out: Activity; how it was run: as §1
[7] = system: 786-0; assay: Growth inhibition of human 786-0 cells assessed as cell growth at 10 uM after 48 hrs by sulforhodamine B assay; conditions: 786-0, 48 h, read-out: Activity; how it was run: as §3
[8] = system: NCI-H460; assay: Growth inhibition of human NCI-H460 cells assessed as cell growth at 10 uM after 48 hrs by sulforhodamine B assay; conditions: NCI-H460, 48 h; how it was run: as §2
[9] = system: K562; assay: Growth inhibition of human K562 cells assessed as cell growth at 10 uM after 48 hrs by sulforhodamine B assay; conditions: K562, 48 h, read-out: Activity; how it was run: as §1
[10] = system: SNB-19; assay: Growth inhibition of human SNB19 cells assessed as cell growth at 10 uM after 48 hrs by sulforhodamine B assay; conditions: SNB-19, 48 h, read-out: Activity; how it was run: as §2
[11] = system: HOP-62; assay: Growth inhibition of human HOP62 cells assessed as cell growth at 10 uM after 48 hrs by sulforhodamine B assay; conditions: HOP-62, 48 h, read-out: Activity; how it was run: as §1
[12] = system: HOP-92; assay: Growth inhibition of human HOP92 cells assessed as cell growth at 10 uM after 48 hrs by sulforhodamine B assay; conditions: HOP-92, 48 h, read-out: Activity; how it was run: as §1
[13] = system: BT-549; assay: Growth inhibition of human BT549 cells assessed as cell growth at 10 uM after 48 hrs by sulforhodamine B assay; conditions: BT-549, 48 h, read-out: Activity; how it was run: as §3
[14] = system: HT-29; assay: Growth inhibition of human HT-29 cells assessed as cell growth at 10 uM after 48 hrs by sulforhodamine B assay; conditions: HT-29, 48 h, read-out: Activity; how it was run: as §1
[15] = system: NCI-H226; assay: Growth inhibition of human NCI-H226 cells assessed as cell growth at 10 uM after 48 hrs by sulforhodamine B assay; conditions: NCI-H226, 48 h, read-out: Activity; how it was run: as §1
[16] = system: OVCAR-8; assay: Growth inhibition of human OVCAR8 cells assessed as cell growth at 10 uM after 48 hrs by sulforhodamine B assay; conditions: OVCAR-8, 48 h, read-out: Activity; how it was run: as §2
[17] = system: SK-MEL-5; assay: Growth inhibition of human SK-MEL-5 cells assessed as cell growth at 10 uM after 48 hrs by sulforhodamine B assay; conditions: SK-MEL-5, 48 h, read-out: Activity; how it was run: as §2
[18] = system: HL-60(TB); assay: Growth inhibition of human HL-60(TB) cells assessed as cell growth at 10 uM after 48 hrs by sulforhodamine B assay; conditions: HL-60, 48 h, read-out: Activity
How it was run: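 NCI DTP single high-dose primary screen at 10^-5 M across 60 human tumour lines. Growth percent of treated cells is taken relative to untreated controls: values of 0–100 indicate growth inhibition and values below 0 indicate cytotoxicity. Both growth percent and percentage growth inhibition are reported.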

[19] = system: SN12C; assay: Growth inhibition of human SN12C cells assessed as cell growth at 10 uM after 48 hrs by sulforhodamine B assay; conditions: read-out: Activity; how it was run: as §2
[20] = system: NCI-H23; assay: Growth inhibition of human NCI-H23 cells assessed as cell growth at 10 uM after 48 hrs by sulforhodamine B assay; conditions: NCI-H23, 48 h, read-out: Activity; how it was run: as §1
[21] = system: SR; assay: Growth inhibition of human SR cells assessed as cell growth at 10 uM after 48 hrs by sulforhodamine B assay; conditions: read-out: Activity; how it was run: as §2
[22] = system: KM12; assay: Growth inhibition of human KM12 cells assessed as cell growth at 10 uM after 48 hrs by sulforhodamine B assay; conditions: KM12, 48 h, read-out: Activity; how it was run: as §1
[23] = system: UO-31; assay: Growth inhibition of human UO31 cells assessed as cell growth at 10 uM after 48 hrs by sulforhodamine B assay; conditions: UO-31, 48 h, read-out: Activity; how it was run: as §2
[24] = system: HCT-116; assay: Growth inhibition of human HCT116 cells assessed as cell growth at 10 uM after 48 hrs by sulforhodamine B assay; conditions: HCT-116, 48 h, read-out: Activity; how it was run: as §1
[25] = system: MDA-MB-435; assay: Growth inhibition of human MDA-MB-435 cells assessed as cell growth at 10 uM after 48 hrs by sulforhodamine B assay; conditions: MDA-MB-435, 48 h, read-out: Activity; how it was run: as §1
[26] = system: OVCAR-5; assay: Growth inhibition of human OVCAR5 cells assessed as cell growth at 10 uM after 48 hrs by sulforhodamine B assay; conditions: OVCAR-5, 48 h, read-out: Activity; how it was run: as §2
[27] = system: CAKI-1; assay: Growth inhibition of human CAKI-1 cells assessed as cell growth at 10 uM after 48 hrs by sulforhodamine B assay; conditions: CAKI-1, 48 h, read-out: Activity; how it was run: as §3
[28] = system: UACC-62; assay: Growth inhibition of human UACC62 cells assessed as cell growth at 10 uM after 48 hrs by sulforhodamine B assay; conditions: UACC-62, 48 h, read-out: Activity; how it was run: as §2
[29] = system: SF-539; assay: Growth inhibition of human SF539 cells assessed as cell growth at 10 uM after 48 hrs by sulforhodamine B assay; conditions: SF-539, 48 h, read-out: Activity; how it was run: as §2

| SMILES | growth at 10 µM [1] | growth at 10 µM [2] | growth at 10 µM [3] | growth at 10 µM [4] | growth at 10 µM [5] | growth at 10 µM [6] | growth at 10 µM [7] | growth at 10 µM [9] | growth at 10 µM [10] | growth at 10 µM [11] | growth at 10 µM [12] | growth at 10 µM [13] | growth at 10 µM [14] | growth at 10 µM [15] | growth at 10 µM [16] | growth at 10 µM [17] | growth at 10 µM [18] | growth at 10 µM [19] | growth at 10 µM [20] | growth at 10 µM [21] | other results |
| --- | --- | --- | --- | --- | --- | --- | --- | --- | --- | --- | --- | --- | --- | --- | --- | --- | --- | --- | --- | --- | --- |
| Cc1nn(-c2ccc(Cl)cc2)c(=O)n1CCN1CCOCC1 | 78.5% | 92.9% | 105% | 75.5% | 93.4% | 90.9% | 59.4% | 70.1% | 58.7% | 33.8% | 30.1% | 61.5% | 104% | 79.4% | 116% | 80.3% | 105% | 89.6% | 64.5% | 95.3% | growth at 10 µM ([8]; read-out: Activity): 41.8%; growth at 10 µM [22]: 81.3%; growth at 10 µM [23]: 66%; growth at 10 µM [24]: 29.5%; growth at 10 µM [25]: 84.9%; growth at 10 µM [26]: 92.4%; growth at 10 µM [27]: 72.4%; growth at 10 µM [28]: 82.8%; growth at 10 µM [29]: 67% |
| Cc1cc(=O)oc2cc(OCCn3c(C)nn(-c4ccc(Cl)cc4)c3=O)ccc12 | 21.6% | 40.8% | 25.7% | 58.7% | 67.1% | 37.6% | 32.9% | 16.3% | 54.5% | 27.4% | 47.4% | 56.7% | 0.7% | 50.1% | 17.7% | 10.8% | -5.7% | 51.8% | 45.8% | 21.2% | inhibition of growth at 10 µM ([8]; read-out: GI): 17.2%; growth at 10 µM [22]: 31.4%; growth at 10 µM [23]: 42.8%; growth at 10 µM [24]: 15.1%; growth at 10 µM [25]: -38.5%; growth at 10 µM [26]: 38.8%; growth at 10 µM [27]: 19.5%; growth at 10 µM [28]: 43.3%; growth at 10 µM [29]: 29.5% |
